High-throughput results (PubChem BioAssay)
MC4R antag cAMP: antagonists of human melanocortin 4 receptor (MC4R); P32245; MC4R-expressing cells, MTII-stimulated cAMP, LANCE TR-FRET; inhibition, % at 6.5 µM; 360,000 compounds, 0.48% hits; AID 540295;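 active means inhibition above its plate's cutoff, the mean of tested wells on that plate plus 3 SD, cut at about 29% in these data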;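 further: 0% = Melanotan II alone and 100% = Melanotan II plus saturating MCL0020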
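System: U2OS-MC4R stable cell line; Technique: Eu-cAMP/anti-cAMP TR-FRET, emission 671 nm; Repeats: single well per compound; Also added: Melanotan II; Dosing: one concentration, 6.5 µM nominal; Schedule: 30-min compound, 1-h challenge, 1-h detection, room temperature.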
GAA850 FXN act: activators of GAA850 frataxin (FXN) promoter; HEK293 lucGAA850 FXN promoter luciferase reporter, 24 h; percent of 10 µM SAHA response; activation, % at 6 µM; 360,000 compounds, 0.56% hits; AID 540364;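 active means activation above the average of all compounds screened plus 3 SD, cutoff fixed separately per campaign, cut at about 7.5% in these data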;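 further: 0% = DMSO wells and 100% = 10 µM SAHA wells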
AHR act: human AHR activation; AHR-responsive luciferase reporter cells, luminescence; activation, % at 5 µM; 320,000 compounds, 2.5% hits; in the data active means activation above about 47%;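 further: 0% = vehicle wells and 100% = reference agonist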
Target sequence (P35869 whole entry, looked up): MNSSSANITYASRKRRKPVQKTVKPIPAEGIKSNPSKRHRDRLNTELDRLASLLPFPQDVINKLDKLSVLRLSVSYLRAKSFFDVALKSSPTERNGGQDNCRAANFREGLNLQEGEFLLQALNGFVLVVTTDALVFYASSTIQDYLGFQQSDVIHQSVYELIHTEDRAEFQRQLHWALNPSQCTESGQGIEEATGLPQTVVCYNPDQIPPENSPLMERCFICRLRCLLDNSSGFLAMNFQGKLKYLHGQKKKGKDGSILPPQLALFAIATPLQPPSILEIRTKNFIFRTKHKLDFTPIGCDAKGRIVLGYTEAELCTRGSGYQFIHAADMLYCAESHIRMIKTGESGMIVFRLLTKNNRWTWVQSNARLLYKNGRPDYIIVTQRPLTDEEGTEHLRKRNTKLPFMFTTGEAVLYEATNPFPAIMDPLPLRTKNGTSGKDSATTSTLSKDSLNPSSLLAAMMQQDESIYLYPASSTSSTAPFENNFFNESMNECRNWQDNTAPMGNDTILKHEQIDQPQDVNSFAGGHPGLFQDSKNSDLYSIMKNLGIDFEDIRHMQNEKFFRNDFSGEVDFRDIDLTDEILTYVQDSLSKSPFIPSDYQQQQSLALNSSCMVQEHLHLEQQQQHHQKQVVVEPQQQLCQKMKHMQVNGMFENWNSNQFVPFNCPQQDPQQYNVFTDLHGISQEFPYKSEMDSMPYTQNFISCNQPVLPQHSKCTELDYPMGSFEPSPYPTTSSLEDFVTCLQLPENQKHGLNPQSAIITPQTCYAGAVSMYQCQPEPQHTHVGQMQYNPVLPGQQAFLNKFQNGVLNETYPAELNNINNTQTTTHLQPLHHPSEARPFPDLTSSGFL
HTR2A ag: activates the mouse 5-HT2A serotonin receptor | activation, % at 7.6 µM | P35363 | 360,000 compounds, 0.66% hits | AID 624169 | CHO-K1 mHTR2A beta-arrestin complementation, luminescence; percent of 30 µM serotonin response;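 active means activation above a run cutoff, the mean activation of all tested compounds plus 3 SD, cut at about 14% in these data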;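 further: 0% = plate median of compound wells and 100% = 30 µM serotonin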
MC4R barr agon: agonists of human melanocortin 4 receptor (MC4R) beta-arrestin; 360,000 compounds, 0.98% hits; P32245; AID 540308; activation, % at 8.9 µM; U2OS MC4R beta-arrestin complementation, luminescence; percent of melanotan II response, DMSO zero;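 active means activation above a per-plate cutoff, the mean activation of sample wells on that plate plus 3 SD, cut at about 8% in these data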
The depositor's hits bear a star; . = no result given. A selection: hits, their analogues and other compounds. The true share with any hit is near 4.7%.

SMILES	MC4R antag cAMP	GAA850 FXN act	AHR act	HTR2A ag	MC4R barr agon
COc1ccc(C)cc1NC(=O)Nc1cnccn1	12.7	0.2	57.5*	1.6	0.0
CN(C(=O)COC(=O)C(Cc1ccccc1)NC(=O)c1ccccc1)c1ccccc1 (stereo not given)	14.7	-0.1	-1.7	-2.7	-1.0
C=CCC[C@H](CCCCC)OC(=O)/C=C/[C@@H](O)[C@H](O)C[C@@H](O)CC=C	.	.	.	1.2	.
COC(=O)[C@@H]1Cc2c([nH]c3ccccc23)C(C)(C)N1C(=O)CCl	5.0	-3.5	.	-7.7	13.1*
CC(C)NC(=O)C1(C)CSCC(=O)N1C1CC1 (stereo not given)	.	.	.	6.0	.
Cc1ccc2oc(-c3cccc(NC(=O)c4ccc(Br)o4)c3C)nc2c1	-6.2	3.5	32.5	-1.9	2.2
COCCNC(=O)C1(C)CCCN(C(=O)c2cccc(Cl)c2)C1 (stereo not given)	3.1	-0.3	.	0.1	-0.3
CC(C)NC(=O)c1cc(C2CCCCN2S(=O)(=O)c2ccc(C#N)cc2)on1 (stereo not given)	4.4	0.5	.	0.5	-1.4
O=[N+]([O-])c1cc(/C=N/NC(=S)Nc2ccccc2Cl)ccc1Cl	-10.8	-0.2	16.0	-2.7	-1.5
Cc1ccc(NC(=O)COC(=O)c2ccc(CN3CCCC3=O)cc2)c(Cl)c1	7.2	1.4	-0.8	11.3	2.1
O=c1[nH]c(/C=C/c2ccccc2[N+](=O)[O-])nc2ccccc12	-2.9	0.5	78.7*	2.3	8.8*
Cc1nn(-c2ccccc2)c(Cl)c1C(=O)OC(C)C(=O)Nc1ccc2c(c1)OCO2 (stereo not given)	-7.0	1.3	65.6*	0.8	0.8
Cc1cccc(Cn2nc(C(C)(C)C)cc2C(=O)Nc2ccc(F)cc2)c1	4.6	-4.9	-1.2	-0.9	8.5*
CCc1ccc(N2CC(C(=O)Nc3ccccc3N3CCCC3)CC2=O)cc1 (stereo not given)	4.8	-4.1	.	-3.2	-0.8
Cc1ccc(-n2[nH]c(C)c(C=Nc3ccc(Br)cn3)c2=O)cc1	-1.0	2.2	70.5*	1.6	-2.5
CC(/C=N\Nc1nnc2c(n1)[nH]c1c(C)cccc12)=C\c1ccco1	-0.7	2.7	56.8*	-1.0	0.4
O=[N+]([O-])c1ccc2[nH]c(O)c(N=Nc3ccc(F)cc3)c2c1	11.6	0.1	40.4	5.0	0.0
Nc1ncnc2c1ncn2[C@@H]1O[C@H](C(=O)Nc2ccc(Oc3ccccc3)nc2)[C@@H](O)[C@H]1O	.	.	.	-4.7	.
O=c1[nH]c2ccccc2c2ccc(Cl)cc12	-6.0	2.5	.	-4.8	8.5*
Cc1ccccc1NC(=O)/C=C/c1ccc([N+](=O)[O-])s1	2.0	-13.3	49.5*	-3.3	-2.5
COc1cccc(C2c3c(oc4ccccc4c3=O)C(=O)N2Cc2ccco2)c1 (stereo not given)	8.6	2.0	81.8*	0.9	-3.3
O=C1OC2C(O)COC23OC(O)CCC13O (stereo not given)	.	.	.	-2.2	.
CN(NC(=O)c1ccc(Cl)cc1)c1ncc(C(F)(F)F)cc1Cl	0.6	0.8	-0.6	-4.3	-1.0
CC(=O)c1c(C)[nH]c(C(=O)CSc2nc3ccc(C)cc3[nH]2)c1C	-1.2	-1.2	69.9*	-0.6	-0.9
COc1cc(-c2nc3ccccc3s2)ccc1O	1.0	4.5	47.5*	-3.9	1.0
SMILES	MC4R antag cAMP	GAA850 FXN act	AHR act	HTR2A ag	MC4R barr agon
O=C(O)c1cc(-c2ccc(-c3c(-c4ccc5c(c4)OCO5)noc3-c3ccsc3)cc2)nc2ccccc12	-6.2	3.3	7.7	1.4	-2.3
Cc1cccc(NC(=O)Cn2nnc(C(=O)NCc3cccs3)c2N)c1C	-5.9	-1.8	-2.2	-4.4	9.0*
Cc1nc(NC(=O)CSc2nnnn2Cc2ccccc2)sc1C	13.7	1.1	65.1*	-0.3	-1.0
O=C(COC(=O)c1ccc(S(=O)(=O)Nc2ccccc2)cc1)NCCC1=CCCCC1	2.7	1.1	2.2	5.6	-1.1
Cc1c(C(=O)NCCCn2ccnc2)oc2ccccc12	5.4	-0.7	58.9*	-1.9	-2.3
CNC(=S)N/N=C/c1cn(CCOc2cccc(OC)c2)c2ccccc12	-9.6	1.5	56.0*	0.4	-1.0
COc1cc(NC(=O)c2ccc(C)cc2)c(OC)cc1NC(=O)CN1CCOCC1	8.6	2.4	29.6	4.2	-0.6
COC(=O)c1ccccc1S(=O)(=O)N(Cc1cc2cc3c(cc2[nH]c1=O)OCO3)C1CCCCC1	.	.	62.7*	.	.
